This note sets out measurements from ChEMBL document CHEMBL4837210 (Eur J Med Chem, 2021).

The subject of experiment [1] is Escherichia coli. The experiment is described as follows: Antibacterial activity against penicillin-susceptible Escherichia coli ATCC 25922 assessed as inhibition of bacterial growth measured by broth microdilution method. The class given is functional. The conditions noted are these: time 24 hrs. Put shortly:
(§1)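 Broth microdilution in Mueller Hinton broth. A 0.5 McFarland suspension was diluted tenfold, giving an inoculum of 1.5 × 10⁷ cfu/mL. This was added to 2-fold serial compound dilutions from […]. Plates were incubated aerobically at 37 °C for 24 h. MIC was the lowest concentration with no visible turbidity.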
For orientation: Dilution methods test growth across graded concentrations, often in twofold steps.

For experiment [2], the system named is Bacillus subtilis. Kind of experiment: Ratio of MBC to MIC against penicillin-susceptible Bacillus subtilis ATCC 9372. The class given is functional. The gist of the method: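 Ratio of MBC to MIC, both measured by broth microdilution in MH broth (37 °C, 24 h); MBC was scored by subculturing clear wells onto tryptic soy agar for 24 h. Following CLSI, a ratio of 4 or less counts as bactericidal.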

Experiment [3] concerns Staphylococcus aureus. Kind of experiment: In vivo antibacterial activity against […] Staphylococcus aureus ATCC 25923 infected in Kunming mouse assessed as reduction in bacterial load at 1 mg/kg, administered 1 hr post bacterial infection and measured after 1 hr post compound treatment. The class given is functional, organism-based. The gist of the method: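 Kunming mice (~25 g, 6 per group) infected intravenously with 6 × 10⁷ CFU S. aureus ATCC25923 in 0.2 mL saline. About 1 h later, 1, 5 or 25 mg/kg was given intraperitoneally in 0.5 mL vehicle, with linezolid as reference. Orbital blood (100 µL) was taken before and 1 h after treatment, spread on MH agar and counted after 24 h.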

The subject of experiment [4] is Staphylococcus aureus. The experiment is described as follows: Antibacterial activity against Staphylococcus aureus ATCC 25923 assessed as reduction in bacterial growth measured after 18 passages by resistance development assay relative to control. In kind it is functional. The conditions noted are these: time 24 hrs. Put shortly: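 Serial-passage resistance test with S. aureus ATCC25923. Cells from wells at 0.5× MIC made the next inoculum (~10⁷ CFU/mL), and the MIC was redetermined after 24 h at 37 °C.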

Experiment [5] deals with Enterococcus faecium. Kind of experiment: Antibacterial activity against vancomycin-resistant Enterococcus faecium ATCC 51559 assessed as bacterial growth inhibition incubated for 24 hrs by CLSI protocol based broth microdilution method. The conditions noted are these: ATCC 51559, 24 h.
Experiment [6] addresses T1, Cell division protein FtsZ (Bacillus subtilis) (UniProt A5Z1V5).
T1 sequence (whole entry): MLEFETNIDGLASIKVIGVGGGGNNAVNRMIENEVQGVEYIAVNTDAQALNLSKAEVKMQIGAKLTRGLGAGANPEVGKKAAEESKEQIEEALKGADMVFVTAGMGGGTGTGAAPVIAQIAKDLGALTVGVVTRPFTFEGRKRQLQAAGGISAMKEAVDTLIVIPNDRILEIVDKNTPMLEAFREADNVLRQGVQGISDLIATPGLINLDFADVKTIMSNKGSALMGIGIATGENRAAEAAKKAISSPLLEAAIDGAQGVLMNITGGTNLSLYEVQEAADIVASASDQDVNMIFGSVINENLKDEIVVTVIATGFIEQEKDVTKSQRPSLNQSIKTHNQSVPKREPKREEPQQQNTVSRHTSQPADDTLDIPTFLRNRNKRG
The experiment is described as follows: Induction of Bacillus subtilis FtsZ polymerization by fluorescence spectrophotometry. The conditions noted are these: dose 2.5-10 µg/ml, time 800.0 sec. Put shortly:
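Light scattering of B. subtilis FtsZ in 20 mM Tris pH 7.4 with 20 mM KCl, 5 mM MgCl₂ and 0.01% Triton X-100. Protein was preincubated in a cuvette with vehicle (2% DMSO) or compound. GTP was added last (2 mM final), and scattering at excitation 411 nm / emission 430 nm was followed for 800 s.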

Experiment [7] concerns Streptococcus pyogenes. Kind of experiment: Antibacterial activity against erythromycin-resistant Streptococcus pyogenes 2 assessed as bacterial growth inhibition incubated for 24 hrs by CLSI protocol based broth microdilution method. The class given is functional.
For experiment [8], the system named is Pseudomonas aeruginosa. Kind of experiment: Antibacterial activity against penicillin-susceptible Pseudomonas aeruginosa ATCC27853 assessed as bacterial growth inhibition incubated for 24 hrs by CLSI protocol based broth microdilution method. In kind it is functional.
The test system of experiment [9] is Bacillus pumilus. Kind of experiment: Antibacterial activity against penicillin-susceptible Bacillus pumilus CMCC 63202 assessed as bacterial growth inhibition by broth dilution method. In kind it is functional. The conditions noted are these: time 24 hrs. Put shortly:
as §1

In experiment [10] the test system is Staphylococcus aureus. The experiment is described as follows: Antibacterial activity against Staphylococcus aureus assessed as inhibition of bacterial growth measured by broth microdilution method. The class given is functional. The conditions noted are these: time 24 hrs. The gist of the method: as §1
Experiment [11] concerns Bacillus pumilus. Kind of experiment: Induction of morphological changes in Bacillus pumilus CMCC 63202 assessed as alteration in length measured at 0.5 times MIC after 18 hrs by Phase contrast light microscope analysis (reference value: 1.2 to 3 micrometer). The class given is functional.
Experiment [12] deals with Staphylococcus aureus. Kind of experiment: Antibacterial activity against erythromycin-susceptible Staphylococcus aureus ATCC 25923 assessed as bacterial growth inhibition incubated for 24 hrs by CLSI protocol based broth microdilution method. In kind it is functional.

Activity calls are given as the source filed them. No cut-off for these calls is given here.

In general, MIC refers to the lowest concentration that inhibits growth of the organism. Consider `C[n+]1c2ccccc2c(/C=C/c2ccc(C(C)(C)C)cc2)c2ccccc21.[I-]`, for which the MIC in [1] is above 64 µg/mL; in experiment [5], 2 µg/mL; in experiment [7] it was 0.25 µg/mL; in experiment [8] it was above 64 µg/mL; in experiment [9], 0.5 µg/mL; in experiment [10] it was 0.5 µg/mL. In addition, the MIC in experiment [12] was determined as 0.5 µg/mL. In addition, the Ratio in [2] was found to be 2. The result in [3] was inactive. Moreover, the fold change (FC) in [4] is 2. For the same compound, the Activity result in experiment [6] was “Dose-Dependent Effect”; in experiment [11], 20 um.
